Results: the EternaBench riboswitch data

System: MS2 coat protein
Assay: apparent Kd, MS2 coat protein; higher = weaker binding; RNA-MaP array; FMN 200 µM where present
Method in brief: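 Two titrations, one without ligand and one with constant ligand, were run with SNAP-549-labelled MS2 coat protein from 0.7 or 1.5 nM, doubling to 3 µM. The targets were designs transcribed by stalled E. coli RNA polymerase on Illumina sequencing-chip clusters, in 100 mM Tris-HCl pH 7.5, 80 mM KCl, 4 mM MgCl2, BSA, DTT, yeast tRNA and Tween-20. The apparent Kd is the median of filtered per-cluster binding-curve fits, with green signal normalised to red-channel RNA signal and control-cluster median Fmax.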

[1] = designed as: OFF switch for flavin mononucleotide, no ligand
[2] = ligand present: flavin mononucleotide, designed as: OFF switch for flavin mononucleotide
[3] = designed as: ON switch for flavin mononucleotide, no ligand
[4] = ligand present: flavin mononucleotide, designed as: ON switch for flavin mononucleotide

| Sequence | apparent Kd [1] | apparent Kd [2] | apparent Kd [3] | apparent Kd [4] |
| --- | --- | --- | --- | --- |
| UAAUAAAGUGUGAGGAUAUGCUGGUCCAUAGAUCAGCAGAAGGCACAUGAGGAUCACCCAUGUAAUAUAUAAAU | 28.4 nM | 145 nM | – | – |
| GUGUACGGAGGAUAUAUGUGGUGAGCAUACGCUCAAGCUUCACAUGAGGAUCACCCAUGUAGAAGGCUGUGCAC | 210 nM | 150 nM | – | – |
| CCUCGUUGGGAGGAUAUCCUUUUGGUUGGAGGAGGAGAAGGCUCGACAUGAGGAUCACCCAUGUGGGAUUUCCC | 62.4 nM | 194 nM | – | – |
| GUCUUUAAGGUAGGAUAUAGUAUGAUGGUUUAAUUAGAAGGAUCUCACAUGAGGAUCACCCAUGUAAUAGGAUUACCCAUGUAU | 60.9 nM | 43.4 nM | – | – |
| AGUUAAUAUCGAGGAUAUGUCUAGACACAUGAGGAUCACCCAUGUAUGUGUAUAGAAGGCGAUAUUAACAGCAUGUUACAUGCC | – | – | 37.2 nM | 15.6 nM |
| UUUUAACAUGAGGAUCACCCAUGUGAGGAUAUCGAAAUUUAUAUUAAUAUUAUUAAAUCGAGAAGGCACAUUUU | 102 nM | 97.4 nM | – | – |
| UCUGCUCGAGGAUAUACAUGAGGAUCACCCAUGUAACCCAGAAGCAUGGCCUCAGGAUGUAGAAGGCGACGCUA | 17.3 nM | 37.5 nM | – | – |
| CCGUAAAAUGGAGGAUAUGGAGCCUUAUUGGCUCCAGAAGGUCAUAAAACAUGAGGAUCACCCAUGUCGGCGGUCAAUAGACCG | – | – | 47.9 nM | 20.2 nM |
| GCAUCACAUGAGGAUCACCCAUGUCUUCGGAGUGGAGGAUAUGGUCACUGUAAACAGUGGCCAGAAGGCCGGAUGC | – | – | 82.6 nM | 94.5 nM |
| GAUUGACAUGAGGAUCACCCAUGUGAGGAUAUCGGCUGGACCGUGUUGGCUUCCGUCUCGAGAAGGCGCAUAGG | 16 nM | 23.3 nM | – | – |
| CACUCACAUGAGGAUCACCCAUGUCCUAGCAGGUCAGGAUAUAGCUCGGAUGCGUUGAGUCUAGAAGGGACACGUU | – | – | 96.7 nM | 62.5 nM |
| CGCGAACAUGAGGAUCACCCAUGUGAAAAACAUAGAGGAUAUGUCGCAUGCGUGUAAAAGACAGAAGGCUAUCGCG | – | – | 76.7 nM | 27.9 nM |
| CUUUAGCUAGGAUAUACAUGAGGAUCACCCAUGUUAGCGGCCAAUUGGACCGCGGGUUGUAGAAGGAGCAUUAA | 37.5 nM | 50.3 nM | – | – |
| AACGCGUCAGGAUAUGCCAUAAAUUACCUAAUACGACCAUAGCAGAAGGGACAUGAGGAUCACCCAUGUAAAUA | 36.2 nM | 28.8 nM | – | – |
| CAUAUACAGGGAGGAUAUAACAUGAGGAUCACCCAUGUGCAAUCCUCAAUGUUAGAAGGCCCAAUAGAAUCGCAAAAGGCAUCC | 8.51 nM | 4.96 nM | – | – |
| GCUGCAUAGGCAGGAUAUGCAAAAGCAGAUGCAAAGCAUUUGUAAAACACAUGAGGAUCACCCAUGUAGAAGGGCCUGUGCAGU | 21.8 nM | 21.5 nM | – | – |
| AAGUAUAGAGGAUAUAGUGAGUACUACAUGAGGAUCACCCAUGUUCUUCAAAACGUAUUUCUAGAAGGCUGUUAAA | 45.3 nM | 86.7 nM | – | – |
| GGUGGCCGAGGAUAUACGGACGUGUCGCCGGGUGUCGUGGGACAUGAGGAUCACCCAUGUAGAAGGUGGUUGUC | 187 nM | 147 nM | – | – |
| AUUCAGUCAGGAUAUCGUUAAUUUAAUUGUUUGUUUUAGUUCGAGAAGGGACAUGAGGAUCACCCAUGUACUUA | 25.9 nM | 27.3 nM | – | – |
| GCAUGCAAGUAGAAGGACGGAUAUUUUGAAAACGUAGGAUAUACAGAAUCAUAUCCACAAGGUAACAUGAGGAUCACCCAUGUA | 10.5 nM | 9.58 nM | – | – |
| ACCGUAUGAACAUGAGGAUCACCCAUGUAUUCGAAAAGGAAUGAGGAUAUCGAUAGCAAAGCUAUCGAGAAGGCAUGGGACGGU | – | – | 255 nM | 60.4 nM |
| AUAAUACAUGAGGAUCACCCAUGUAAUUUAACUUGUAAGAUCAAGGAUAUCAGCUCGUUUAGAGCUGAGAAGGUGAUCACAUGU | – | – | 187 nM | 292 nM |
| AAUUUACAGCUAGGAUAUACAUGAGGAUCACCCAUGUAAUGAUCGGAUCUUAUGAUCGUAUCCGUGUAGAAGGAGCAAAUAAGA | 8.12 nM | 8.8 nM | – | – |
| GUCAGCUCGUGAGGAUAUACAUGAUAGAUCGAUUAAUUAAUUAAUUUAACAUGAGGAUCACCCAUGUAGAAGGUACGAGCUGAU | 61.6 nM | 45.2 nM | – | – |
| GGUGGUCCUGUUACAUGAGGAUCACCCAUGUGAGGGCCACGUAGAAGGACCCAGAACUCCUUUGGGUAGGAUAUAUGGGCCUUC | 4.78 nM | 5.97 nM | – | – |
| UUCAGGGAUCAAGGAUAUCUAUAAACAUGCGGACAUGAGGAUCACCCAUGUUGAUUACCCAUGUGGGAGAAGGUGAACAUGAGG | – | – | 44.7 nM | 20.6 nM |
| UGUCAGAGCAGAGGAUAUUACAUGAGGAUCACCCAUGUAUGAACCAAUAGCUGGAAACAGCAAUGUAAGAAGGCUGCUCCGACA | 11.9 nM | 130 nM | – | – |
| GACUUGCGCACAGGAUAUCCACGUAGCGGACGUGGAGAAGGGUGACAUGAGGAUCACCCAUGUACGUAAGUCUGGAUCACUUCC | – | – | 48.3 nM | 21.8 nM |

| Sequence | apparent Kd [1] | apparent Kd [2] | apparent Kd [3] | apparent Kd [4] |
| --- | --- | --- | --- | --- |
| GUAGCAUACCGAGGAUAUUCUGGGCAUAAAUAAACAUGAGGAUCACCCAUGUGGCGAAAGCCUAGGGAGAAGGCGGAAUGCUAC | – | – | 14.8 nM | 13.6 nM |
| UGAUAGGACAGAGGAUAUACCGAUAGGAUCUACUAUCGAACAAUCCUCACAUGAGGAUCACCCAUGUAGAAGGCUGUCCUAUCU | 25.2 nM | 284 nM | – | – |
| UUGUUGUAUGUAGGAUAUGCAUGUUAUUAUUAUGCAGAAGGACAUGAGGAUCACCCAUGUGUAUUAUUAUUAUAUAUUAUAUAU | 20.9 nM | 23.3 nM | – | – |
| GGAUUGUGAGGAUAUUAGUUGUACGUCAAUAGACGUAUAAGUGAGAAGGCACAUGAGGAUCACCCAUGUUCCUG | 22.7 nM | 80.7 nM | – | – |
| ACUAGAAGCGUGAGAUAUCACAUGAGGAUCACCCAUGUGACGCAGGAUAUAACAAUAUCAGAAGGUUAGAAGGGUGAGCACGCC | – | – | 101 nM | 52.9 nM |
| ACCAGGCGAGGAUAUACUUAGAUUUUUUCGUUUAGUCUCGAACAUGAGGAUCACCCAUGUAGAAGGUGCUUCAC | 49.9 nM | 42.7 nM | – | – |
| UAUAUAUAGUAAGGAUAUGUAUAAAUUUUAUAAACAGAAGGUACUGACAUGAGGAUCACCCAUGUUUUAGUGUGGGCAUGUAGA | 96.2 nM | 147 nM | – | – |
| CAUUUCAUGUCAGGAUAUCCGCGCAGCUUCACGCACGAUAUAAGGGAGCUUGGAGAAGGGACAUGAGGAUCACCCAUGUGCCUC | 10.9 nM | 26 nM | – | – |
| AGCAUGUGAGGAUAUGCGGACUCCAGUAAAUCUGAAGUCCAGUAGAAGGCACAUGAGGAUCACCCAUGUGAUAA | 92.9 nM | 112 nM | – | – |
| CGCUACGUUUCGUAGCAGCUAGGUGAGGAUAUUCAAUUUUUCACAUGAGGAUCACCCAUGUAUGUGAAGAAGGCGCCUAGAAAG | – | – | 11.8 nM | 5.64 nM |
| GCCGAAGGACCCUGACGGGUCGGCUAGGAUAUACAUGAGGAUCACCCAUGUGCGGUUAUUCACGAGUAGAAGGAGCCUCGGCAA | 101 nM | 80.9 nM | – | – |
| UGGUCAUGAUCAGGAUAUUAACAUGGGCUACAUUAAGAAGGGAUAGUGAGAUACGAACAUGAGGAUCACCCAUGUUGUGUUGUU | – | – | 26.8 nM | 21.2 nM |
| UUUUUAUAAGAGAAGGAGGACUUCAUGAGGAUCACCCAUGUGUUAGUACUUAGGAUAUUUAAUAACAUGAGGAUCACCCAUGUC | – | – | 49.4 nM | 49.2 nM |
| GUGCACAUUCGAGGAUAUCGGAGAGAGAUCCUUCGAGAAGGCGAUUCAUGCUGUAUUAUUCUGGACAUGAGGAUCACCCAUGUG | – | – | 230 nM | 101 nM |
| UUAUUAUAUGUAGGAUAUGCAUAUUAGUAUUGUGCAGAAGGACAUGAGGAUCACCCAUGUAUAUUAUUAUUAUAUAUUAUAUAU | 14.6 nM | 21.4 nM | – | – |
| GGAUGACAAAGUCAUCCUUAACGAACAUGAGGAUCACCCAUGUAGGAUAUGGAACUCAAAGAGUUCCAGAAGGACAUGUGCCUU | 33.7 nM | 213 nM | – | – |
| UAGAAAGAUUAAUAUGAUUACAUGAGGAUCACCCAUGUAUAAUAGGAUAUCGACGUCAAUGACGUCGAGAAGGAUUAUACAUAA | 53.6 nM | 71.2 nM | – | – |
| GAGUGGUAGAGAGGAUAUGCAUUGUUAUUAAAUGCAGAAGGUUUUAACAUGAGGAUCACCCAUGUAGGACUAUUCCUGUGUUUC | – | – | 15.5 nM | 13.6 nM |
| UCGCCUUAGUAAGGAUAUCACAUGAGGAUCACCCAUGUGGGCGUGACACGGUGAGAAGGUACGCGGCGAAGGUGCCAAGGCAUC | 387 nM | 44 nM | – | – |
| GGAAAUCAUGUAGGAUAUGCAUGGCGAAGCUACGCAGAAGGACAUGAGGAUCACCCAUGUUAUAGCGUCCGAGAAAGGAUGCAC | 38.8 nM | 162 nM | – | – |
| AUCAGCUCGUCAGGAUAUACGUCACUGCGUCAGCACUGUGGUAAGAUCACAUGAGGAUCACCCAUGUAGAAGGGACGAGCUGAU | 17.7 nM | 172 nM | – | – |
| AAUUUACAUGAGGAUCACCCAUGUGAGGAUAUGAUACUAUGUACUUCGGUACAUAGUAUCAGAAGGCAUGUGAA | 128 nM | 97.7 nM | – | – |
| AUGAGUAAAGCAGGAUAUCUAUUGUCUCUGUAACAUGAGGAUCACCCAUGUAGAGAAGGGCUUAGUCAUACUCUUCGGAGUUGA | 7.27 nM | 9.55 nM | – | – |
| UAAUAUUUAUGAUAUUAUUACAUUAGAAGGCUAGACAUGUGGAUACAUGAGGAUCACCCAUGUAUAGAGGAUAUAGACAUAUAG | 25.8 nM | 42.6 nM | – | – |
| GUCAGCUCGUGAGGAUAUACAACACUGCUUCGGUAGUGUAUUAAGAUCACAUGAGGAUCACCCAUGUAGAAGGCACGAGCUGAU | 15.1 nM | 268 nM | – | – |
| UGUUGUUGAUAGGAUAUACAGGUAGGAGUAGGAGUAGAAGGAUCUACAUGAGGAUCACCCAUGUAGGAGUGAGA | 16.1 nM | 17.7 nM | – | – |
| CAGAUCGGCUAGGAUAUCCAUGGUAUGUUACGAGGAGAAGGAGUCACAUGAGGAUCACCCAUGUCUCAUACUGA | 24.7 nM | 31.8 nM | – | – |
